Screening results as filed in PubChem.
ROMK primary – human ROMK K+ channel modulation, primary screen; P48048; Tet-inducible ROMK, thallium flux fluorescence; actives lie on both sides; B-score at 10 µM; actives 2% (n = 130,000); AID 1918;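 active = signal ratio slope over the read window, or its plate-corrected B-score, at least 3 SD from the plate mean, either direction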;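 note: B-score of the F/F0 ratio slope over 7 to 12 s after thallium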
Target sequence (P48048 whole entry, looked up): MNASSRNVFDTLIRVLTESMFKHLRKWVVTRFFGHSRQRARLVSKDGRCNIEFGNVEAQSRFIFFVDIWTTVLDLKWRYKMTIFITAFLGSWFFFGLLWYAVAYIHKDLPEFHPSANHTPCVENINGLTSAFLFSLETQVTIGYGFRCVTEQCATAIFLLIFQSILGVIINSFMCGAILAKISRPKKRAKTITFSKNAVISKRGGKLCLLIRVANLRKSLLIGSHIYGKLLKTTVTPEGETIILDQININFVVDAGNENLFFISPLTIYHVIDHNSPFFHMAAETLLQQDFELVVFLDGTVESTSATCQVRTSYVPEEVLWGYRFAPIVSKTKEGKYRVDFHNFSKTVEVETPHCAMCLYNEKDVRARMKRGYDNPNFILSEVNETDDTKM
KCC2 mod – KCC2 (human) Cl- transport modulation. Q9H2X9. KCC2 cells, thallium flux FluoZin-2 fluorescence. B-score of Tl+ flux slope (higher = more flux/activation; lower = inhibition) at 10 µM. actives 2.2% (n = 190,000). AID 1456;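 active = thallium flux slope and its plate-corrected score both differing from the plate sample mean at a set confidence after two filtering rounds, in either direction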;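 note: slope of fluorescence scaled to starting intensity during 10 to 20 s after thallium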
bCat nuc transl – modulators of beta-catenin nuclear translocation. HeLa beta-catenin nuclear translocation, immunofluorescence imaging. nuclear translocation activity, % at 5 µM. actives 0.3% (n = 190,000). AID 1665;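 active = nuclear translocation activity above 50% at 5 µM, with a well cell count of 50 or more; inconclusive = wells under 50 cells across six images, flagged as toxic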;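 note: per-cell ratio of nuclear to cytoplasmic median beta-catenin stain intensity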
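Test system: human HeLa cell line; Doses: 5 µM primary, 0.02–20 µM confirmation; Incubation: 24 h compound exposure, 37°C; Detection: beta-catenin immunofluorescence imaging with DAPI; Read-out: beta-catenin nuclear/cytoplasmic ratio, % activation.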
DTT redox prof – compounds producing H2O2 with reducing agent – biochemical, NIH compound library profiling, artefact control for MLSCN library redox annotation, primary screen; DTT-dependent redox cycling H2O2, phenol red/HRP absorbance; 100% = 100 µM peroxide control, 0% = buffer; activation, % at 10 µM; actives 0.03% (n = 200,000);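 active = activation of at least 50% relative to the plate's high and low controls in the primary single-dose screen; inactive = activation below 50%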;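 note: compound incubated with DTT at 0.8 mM final as the reducing agent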
MT stabilize HCS – microtubule stabilization, imaging screen. actives 0.83% (n = 200,000). % tubulin-high responders, % at 10 µM. HeLa tubulin immunostaining HCS, 24 h; share of cells brighter than vehicle mean+2SD;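 active = plate Z-score above 3 for both tubulin-high and condensed-nucleus cell shares, with cell loss under 80%, at 10 µM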;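 note: anti alpha tubulin signal scored within the nucleus-defined area of each cell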
ROMK retest – human ROMK channel modulation, retest confirmation. actives 54% (n = 3,000). shares compounds with ROMK primary. normalized thallium flux (F/F0 slope) at 10 µM. ROMK thallium flux, fluorescence ratio; stronger effect = lower value;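 active = Flux at 10 µM at least 3 SD below or above vehicle control mean in one or both replicates; inconclusive = no clear call, values can overlap the other calls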
Each line names hits and unclear results; the compound was inactive in the other large screens (follow-up assays come after a bar, where shown). Hits are enriched below; roughly 3.7% of the tested compounds scored in any of these assays.

COCCCn1cnnc1SCc1nc2sc(C(C)=O)c(C)c2c(=O)[nH]1	none (no result: ROMK primary, DTT redox prof, MT stabilize HCS)
C=CC#CC1(O)CC(C)[N+](C)(C)CC1C (stereo not drawn)	none | ROMK retest inactive
Cc1ccc(/C=C2\SC(=S)N(CC3CCCO3)C2=O)o1 (stereo not drawn)	none (no result: DTT redox prof, MT stabilize HCS)
O=c1[nH]cnc2scc(-c3ccc(-c4ccccc4)cc3)c12	none (no result: KCC2 mod, bCat nuc transl)
CCOC(=O)c1c(NC(=S)Nc2ccccc2)sc2c1CC(C)(C)SC2	none
CCn1c2ccccc2c2cc(NC(=O)CSc3nnc(-c4cccc(C)c4)o3)ccc21	none (no result: bCat nuc transl)
O=C(O)COc1ccc(/C=N/NC(=O)Cc2ccc(Cl)cc2)cc1	none (no result: ROMK primary, DTT redox prof, MT stabilize HCS)
O=C(Nc1ccc2snnc2c1)N1CCOCC1	none (no result: ROMK primary) | ROMK retest inconclusive
N#CC(C#N)=C1C=CC=CN1/C(=C\c1ccco1)C(=O)c1ccc(Cl)cc1	ROMK primary -3 | ROMK retest 0.045
CC(=O)O[C@]1(C(C)=O)CC[C@H]2[C@@H]3C=C(Cl)C4=CC(=O)CC[C@]4(C)[C@H]3CC[C@@]21C	none (no result: ROMK primary) | ROMK retest inactive
CNC(=O)c1[nH]cnc1C(=O)Nc1ccc(OC)cc1	ROMK primary 3.4 (no result: DTT redox prof, MT stabilize HCS) | ROMK retest inactive
Cc1nc2c(ncn2-c2ccccc2)c(=O)n1NC(=O)CN1CCN(C)CC1	none (no result: DTT redox prof, MT stabilize HCS)
CCC1(CC)Cc2ccccc2-c2nc(NCCCO)[nH]c(=O)c21	none
CC(=O)c1c(C)nc(-c2ccc(Cl)cc2)nc1N	none
CCCCNC(=O)/C(C#N)=C/c1cccnc1	ROMK primary -3.3 | ROMK retest 0.05
COc1cccc(-c2nnc(NC(=O)c3ccccc3Br)o2)c1	none (no result: ROMK primary, DTT redox prof, MT stabilize HCS)
CCNc1nc(-c2ccc(OC(F)F)cc2)c(C)s1	ROMK primary -4.5 | ROMK retest 0.062
CSc1nc2ccc(S(=O)(=O)NC3CCCCC3)cc2s1	ROMK primary -2.4 (no result: KCC2 mod) | ROMK retest inconclusive
Cc1cc(NC(=O)CSCC(=O)N(c2ccc(F)cc2)C(C(=O)NC2CCCCC2)c2ccc(O)c(O)c2)no1 (stereo not drawn)	none
O=C(N/N=C/c1cc(Cl)cc(Cl)c1O)c1ccncc1	none (no result: ROMK primary, DTT redox prof, MT stabilize HCS)
CC(C)(C)NC(=O)c1nc2ccccc2s1	none (no result: ROMK primary)
CSc1ccccc1NC(=O)CN1CCN(Cc2ccccc2)CC1	ROMK primary -3.1 | ROMK retest inactive
Cc1nn(C)cc1CN(C)C(=O)c1cc(-c2ccccc2)nc2ccc(Br)cc12	none | ROMK retest 0.058
CC(C)OCCCNC(=O)c1ccc(NS(C)(=O)=O)cc1	none (no result: ROMK primary) | ROMK retest inactive
N#C/C(=C\c1cccnc1)C(=O)NC1CCCCC1	ROMK primary -5.3 | ROMK retest 0.036
O=C(CSc1ccc(-c2ccco2)nn1)NC1CCCCC1	none (no result: ROMK primary)
COc1ccc(NCC(=O)N/N=C2\CCCC(C)C2)cc1 (stereo not drawn)	ROMK primary 2.1 (no result: bCat nuc transl) | ROMK retest inactive
O=C(CN1CCN(Cc2ccccc2)CC1)Nc1ccc([N+](=O)[O-])cc1C(=O)Nc1ccccc1F	none (no result: ROMK primary) | ROMK retest 0.058
N#Cc1ccc(NC(=S)NC(=O)CCc2ccc(S(=O)(=O)N3CCOCC3)cc2)cc1	none
OC(CNCC1CCCO1)Cn1c2ccccc2c2ccccc21 (stereo not drawn)	ROMK primary -4.1 | ROMK retest 0.061
COc1cccc(OC)c1C(=O)NC(=S)NNC(=O)[C@H]1C[C@@H]1c1ccccc1	none (no result: ROMK primary, DTT redox prof, MT stabilize HCS)
O=C(Nc1ccccc1)Nc1ncc([N+](=O)[O-])s1	none | ROMK retest 0.064
COc1cccc(-c2nc(SCC(=O)Nc3nc(-c4ccccc4)c(C)s3)[nH]c(=O)c2C#N)c1	none (no result: ROMK primary)
CN(CC(=O)NCc1ccco1)S(=O)(=O)c1ccc2c(c1)c(=O)n(C)c(=O)n2C	none (no result: DTT redox prof, MT stabilize HCS)
CCC(C)(C)NC(=O)C(c1cccc(OC)c1OC)N(CCC(C)C)C(=O)CCC(=O)Nc1cc(C)on1 (stereo not drawn)	ROMK primary -2.5 | ROMK retest 0.063
N#Cc1nc(-c2ccco2)oc1N1CCN(c2ccccc2)CC1	none (no result: KCC2 mod)
Cc1cc(NC(=O)CN2C(=O)/C(=C/c3cccc(Br)c3)SC2=S)no1	ROMK primary -4.2 | ROMK retest inactive
COc1ccccc1OCC(=O)Nc1cccc(-c2nnc(-c3ccco3)o2)c1	none (no result: ROMK primary) | ROMK retest 0.063
CCCCCCCCCC[n+]1cccc2c3ccccc3ccc21	none (no result: ROMK primary, bCat nuc transl) | ROMK retest 0.035
C/C(=C\c1ccccc1)C(=O)Nc1nccs1	ROMK primary 1.1 | ROMK retest inconclusive
CN(C)CCNS(=O)(=O)c1ccc(N2CCN(c3ccc(F)cc3)CC2)c([N+](=O)[O-])c1	ROMK primary -4 | ROMK retest 0.064
COC(=O)NNC(=O)COc1ccc2ccccc2c1Br	none
CCc1cccc(CC)c1NC(=O)COC(=O)c1ccc(F)c(S(=O)(=O)N(CC)CC)c1	none (no result: ROMK primary)
CCOc1cc(CNCCc2ccc(S(N)(=O)=O)cc2)ccc1OCc1ccc(Cl)cc1	none
Cc1cc(NC(=O)CCCn2cc([N+](=O)[O-])cn2)n(Cc2ccc(F)cc2)n1	none
Cc1ccc2nc(NC(=O)C(NS(=O)(=O)c3cccc4nsnc34)C(C)C)sc2c1 (stereo not drawn)	none (no result: ROMK primary, bCat nuc transl) | ROMK retest 0.062
CCSc1nccc(-c2nn(-c3ccc(C)cc3)ccc2=O)n1	ROMK primary 3.1, bCat nuc transl 133, MT stabilize HCS 50 (no result: KCC2 mod) | ROMK retest inactive
CCOC(=O)C(=CNc1cc(C(F)(F)F)ccc1N1CCOCC1)C(=O)OCC	none (no result: ROMK primary, DTT redox prof, MT stabilize HCS)
CS(=O)(=O)c1ccc(C(=O)NCCN2C(=O)S/C(=C\c3cccnc3)C2=O)cc1[N+](=O)[O-]	none
C/C(=N\Nc1nc(C(=O)O)cs1)c1ccccc1	none (no result: ROMK primary) | ROMK retest inactive
Cc1ccc2cc(C=O)c(Cl)nc2c1	ROMK primary 3.7 | ROMK retest inactive
COc1cc(C(=O)Nc2nc(C)c(Cc3ccc4c(c3)OCO4)s2)cc(OC)c1OC	ROMK primary 2.6, MT stabilize HCS 15 | ROMK retest 0.11
O=Cc1s/c(=N\S(=O)(=O)c2ccccc2)n(CCCCl)c1Cl	ROMK primary -6.1 | ROMK retest 0.043
COc1ccc(OC)c(NC(=O)c2sc3nc(Cc4ccccc4)cc(C(F)(F)F)c3c2N)c1	ROMK primary -4.2 | ROMK retest 0.033
Cc1noc(C)c1CSc1nc2sc(C)c(C)c2c(=O)n1-c1ccccc1	none (no result: ROMK primary, KCC2 mod, bCat nuc transl)
Cc1cccc(CC(=O)c2c[nH]c3ccccc23)c1	none (no result: ROMK primary, DTT redox prof, MT stabilize HCS)
CC(=O)/C=C(\C)Nc1c(C)n(C)n(-c2ccccc2)c1=O	ROMK primary 1.8 | ROMK retest inconclusive
CCNC(=S)Nc1ccccc1-c1ccccc1	none
O=C(Nc1nnc(-c2ccncc2)o1)c1ccccc1	none
Cc1nc(SCC(=O)NCC(F)(F)F)c2c(-c3cccs3)csc2n1	none (no result: ROMK primary)
CCOc1ccc(Br)cc1S(=O)(=O)NC(=O)c1ccccc1	none
